Source: ChEMBL document CHEMBL1149250, “Optimization of protein kinase CK2 inhibitors derived from 4,5,6,7-tetrabromobenzimidazole” (J Med Chem, 2004)
pIC50: −log10 of the molar value. Active and inactive are the calls of the source. No cut-off for these calls is given here.

Experiments:
Jurkat [1] = assay: Induction of caspase activation assessed as HS1 protein cleavage in Jurkat T cells; type: functional, cell-based; conditions: Homo sapiens
Summary of the method: (§1)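 Jurkat T cells suspended at 10⁶ cells/mL in RPMI-1640 with 1% fetal calf serum, treated 14 h at 37 °C with 5 or 10 μM compound; untreated cells as control, 50 ng/mL anti-Fas as apoptotic control. Cells lysed in hypo-osmotic buffer; caspase activation read by Western blot as degradation of HS1 (full length and major fragment) and PARP.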

[2] = biological target: T1, Ribosomal protein S6 kinase alpha-1 (Homo sapiens, UniProt Q15418); assay: Residual activity of MAPKAPK1a at 10 uM relative to control
T1 sequence (Q15418 whole entry): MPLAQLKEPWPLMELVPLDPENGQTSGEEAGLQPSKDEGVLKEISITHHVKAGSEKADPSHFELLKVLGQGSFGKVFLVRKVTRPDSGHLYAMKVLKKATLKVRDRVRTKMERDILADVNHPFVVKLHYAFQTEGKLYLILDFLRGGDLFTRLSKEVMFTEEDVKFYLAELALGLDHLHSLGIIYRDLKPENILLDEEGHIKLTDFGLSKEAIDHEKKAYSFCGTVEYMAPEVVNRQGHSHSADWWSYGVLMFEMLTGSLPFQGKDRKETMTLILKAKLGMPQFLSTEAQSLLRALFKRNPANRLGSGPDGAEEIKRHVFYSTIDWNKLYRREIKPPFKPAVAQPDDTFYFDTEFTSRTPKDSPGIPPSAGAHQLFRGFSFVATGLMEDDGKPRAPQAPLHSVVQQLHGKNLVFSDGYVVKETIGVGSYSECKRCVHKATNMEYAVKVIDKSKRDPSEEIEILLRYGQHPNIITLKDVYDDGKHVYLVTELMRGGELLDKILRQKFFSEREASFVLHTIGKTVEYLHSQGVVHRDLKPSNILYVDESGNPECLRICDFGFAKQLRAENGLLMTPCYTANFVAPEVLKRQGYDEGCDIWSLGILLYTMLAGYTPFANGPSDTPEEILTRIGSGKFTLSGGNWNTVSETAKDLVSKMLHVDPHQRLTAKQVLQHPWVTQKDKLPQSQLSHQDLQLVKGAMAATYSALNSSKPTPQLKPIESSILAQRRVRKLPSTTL

[3] = biological target: Protein kinase C alpha type (Homo sapiens) (UniProt P17252); assay: Inhibition of PKCalpha at 10 uM relative to control; values are per cent of control
[4] = biological target: Glycogen synthase kinase-3 beta (Homo sapiens) (UniProt P49841); assay: Inhibition of GSKbeta at 10 uM relative to control; values are per cent of control
[5] = biological target: cAMP-dependent protein kinase (PKA) (Homo sapiens) (UniProt P22694+P17612+P22612); assay: Inhibition of PKA at 10 uM relative to control; values are per cent of control
[6] = biological target: Casein kinase I (Homo sapiens) (UniProt Q9HCP0+P78368+P48730+P49674+P48729); assay: Residual activity of CK1 at 10 uM relative to control
[7] = biological target: Serine/threonine-protein kinase Sgk1 (Homo sapiens) (UniProt O00141); assay: Inhibition of SGK at 10 uM relative to control; values are per cent of control
[8] = biological target: EKC/KEOPS complex subunit BUD32 (Saccharomyces cerevisiae S288c) (UniProt P53323); assay: Inhibition of PiD261 at 10 uM relative to control; values are per cent of control
Homo sapiens [9] = species: Homo sapiens; assay: Inhibition of phosphorylase kinase at 10 uM relative to control
[10] = biological target: Mitogen-activated protein kinase 8 (Homo sapiens) (UniProt P45983); assay: Inhibition of JNK/SAPK1c at 10 uM relative to control; values are per cent of control
Chain of Mitogen-activated protein kinase 8 (Homo sapiens) (P45983 whole entry): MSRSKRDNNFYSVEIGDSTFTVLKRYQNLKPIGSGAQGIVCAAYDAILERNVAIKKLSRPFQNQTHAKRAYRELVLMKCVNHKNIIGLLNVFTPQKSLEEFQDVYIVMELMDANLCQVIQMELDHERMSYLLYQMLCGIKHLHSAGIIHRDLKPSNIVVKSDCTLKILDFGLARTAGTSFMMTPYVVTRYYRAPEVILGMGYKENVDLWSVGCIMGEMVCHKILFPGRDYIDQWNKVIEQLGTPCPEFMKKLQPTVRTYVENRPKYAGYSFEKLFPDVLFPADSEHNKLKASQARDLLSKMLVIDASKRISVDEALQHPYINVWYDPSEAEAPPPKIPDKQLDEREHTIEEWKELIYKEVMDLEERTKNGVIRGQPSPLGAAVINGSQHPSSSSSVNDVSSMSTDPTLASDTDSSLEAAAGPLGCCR

[11] = biological target: Tyrosine-protein kinase Lck (Homo sapiens) (UniProt P06239); assay: Inhibition of Lck at 10 uM relative to control; values are per cent of control
[12] = biological target: AMP-activated protein kinase (AMPK) alpha-1/beta-1/gamma-1 (Homo sapiens) (UniProt P54619+Q9Y478+Q13131); assay: Inhibition of AMPK at 10 uM relative to control; values are per cent of control
Chain of AMP-activated protein kinase (AMPK) alpha-1/beta-1/gamma-1 (Homo sapiens) (P54619 whole entry): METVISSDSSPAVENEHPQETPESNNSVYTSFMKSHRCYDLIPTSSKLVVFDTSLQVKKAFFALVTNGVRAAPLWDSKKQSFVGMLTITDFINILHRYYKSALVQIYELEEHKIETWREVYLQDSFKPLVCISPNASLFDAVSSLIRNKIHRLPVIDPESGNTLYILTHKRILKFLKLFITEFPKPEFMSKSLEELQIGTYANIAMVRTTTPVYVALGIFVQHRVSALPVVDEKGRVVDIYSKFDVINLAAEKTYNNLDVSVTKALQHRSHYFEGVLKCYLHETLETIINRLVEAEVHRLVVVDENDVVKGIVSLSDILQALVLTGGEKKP
Chain of AMP-activated protein kinase (AMPK) alpha-1/beta-1/gamma-1 (Homo sapiens) (Q13131 whole entry partner): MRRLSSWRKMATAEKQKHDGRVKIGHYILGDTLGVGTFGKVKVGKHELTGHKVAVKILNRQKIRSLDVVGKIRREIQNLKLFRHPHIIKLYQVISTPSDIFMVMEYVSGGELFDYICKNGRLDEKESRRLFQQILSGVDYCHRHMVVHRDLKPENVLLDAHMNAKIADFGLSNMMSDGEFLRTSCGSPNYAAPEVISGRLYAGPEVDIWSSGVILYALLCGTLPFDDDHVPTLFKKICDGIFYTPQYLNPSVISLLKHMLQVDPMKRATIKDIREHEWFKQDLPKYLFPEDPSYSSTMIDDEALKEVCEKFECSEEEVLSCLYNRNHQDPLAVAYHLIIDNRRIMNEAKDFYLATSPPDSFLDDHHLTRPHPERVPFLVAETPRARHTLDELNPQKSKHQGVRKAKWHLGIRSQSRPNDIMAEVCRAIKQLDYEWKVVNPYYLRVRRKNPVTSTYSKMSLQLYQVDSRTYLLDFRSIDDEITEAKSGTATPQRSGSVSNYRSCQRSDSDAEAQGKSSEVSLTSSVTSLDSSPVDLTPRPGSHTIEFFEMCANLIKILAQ
Chain of AMP-activated protein kinase (AMPK) alpha-1/beta-1/gamma-1 (Homo sapiens) (Q9Y478 2-270 partner limits assumed): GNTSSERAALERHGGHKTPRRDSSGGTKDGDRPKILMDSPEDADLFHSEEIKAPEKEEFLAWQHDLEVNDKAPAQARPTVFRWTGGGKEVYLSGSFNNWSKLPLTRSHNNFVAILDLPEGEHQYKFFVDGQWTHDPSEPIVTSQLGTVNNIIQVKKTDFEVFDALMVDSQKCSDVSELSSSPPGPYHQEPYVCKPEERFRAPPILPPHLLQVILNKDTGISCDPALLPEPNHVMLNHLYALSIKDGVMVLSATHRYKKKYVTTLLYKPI

[13] = biological target: Serine/threonine-protein kinase Sgk1 (Homo sapiens, UniProt O00141); assay: Inhibition of SGK
[14] = biological target: Tyrosine-protein kinase Lyn (Homo sapiens) (UniProt P07948); assay: Residual activity of Lyn at 10 uM relative to control
Jurkat [15] = assay: Induction of caspase activation assessed as PARP cleavage in Jurkat T cells; type: functional, cell-based; conditions: Homo sapiens; summary of the method: as §1
[16] = biological target: MAP kinase-activated protein kinase 2 (Homo sapiens) (UniProt P49137); assay: Inhibition of MAPKAPK2 at 10 uM relative to control; values are per cent of control
[17] = biological target: Mitogen-activated protein kinase 14 (Homo sapiens) (UniProt Q16539); assay: Inhibition of SAPK2a/p38 at 10 uM relative to control; values are per cent of control
[18] = biological target: Mitogen-activated protein kinase 13 (Homo sapiens) (UniProt O15264); assay: Residual activity of SAPK4/p38delta at 10 uM relative to control
[19] = biological target: T2, Dual specificity mitogen-activated protein kinase kinase 1 (Homo sapiens, UniProt Q02750); assay: Inhibition of MKK1 at 10 uM relative to control; values are per cent of control
T2 sequence (Q02750 whole entry): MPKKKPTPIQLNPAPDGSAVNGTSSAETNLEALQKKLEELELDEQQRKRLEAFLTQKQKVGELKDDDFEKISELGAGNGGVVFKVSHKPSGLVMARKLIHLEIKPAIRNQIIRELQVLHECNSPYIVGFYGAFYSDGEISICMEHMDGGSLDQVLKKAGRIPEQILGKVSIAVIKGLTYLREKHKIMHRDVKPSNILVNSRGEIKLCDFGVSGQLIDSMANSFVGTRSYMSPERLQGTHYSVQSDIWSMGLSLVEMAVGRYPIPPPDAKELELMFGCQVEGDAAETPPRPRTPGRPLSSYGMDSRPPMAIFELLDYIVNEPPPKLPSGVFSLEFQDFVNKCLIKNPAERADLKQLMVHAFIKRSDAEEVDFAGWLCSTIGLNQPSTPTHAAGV

[20] = biological target: T2, Dual specificity mitogen-activated protein kinase kinase 1; assay: Inhibition of MKK1
[21] = biological target: Mitogen-activated protein kinase 12 (Homo sapiens) (UniProt P53778); assay: Residual activity of SAPK3/p38gamma relative to control
[22] = biological target: T3, Dual specificity tyrosine-phosphorylation-regulated kinase 1A (Homo sapiens, UniProt Q13627); assay: Inhibition of DYRK1A
[23] = biological target: Ribosomal protein S6 kinase alpha-5 (Homo sapiens) (UniProt O75582); assay: Residual activity of MSK1 at 10 uM relative to control
Chain of Ribosomal protein S6 kinase alpha-5 (Homo sapiens) (O75582 whole entry, looked up): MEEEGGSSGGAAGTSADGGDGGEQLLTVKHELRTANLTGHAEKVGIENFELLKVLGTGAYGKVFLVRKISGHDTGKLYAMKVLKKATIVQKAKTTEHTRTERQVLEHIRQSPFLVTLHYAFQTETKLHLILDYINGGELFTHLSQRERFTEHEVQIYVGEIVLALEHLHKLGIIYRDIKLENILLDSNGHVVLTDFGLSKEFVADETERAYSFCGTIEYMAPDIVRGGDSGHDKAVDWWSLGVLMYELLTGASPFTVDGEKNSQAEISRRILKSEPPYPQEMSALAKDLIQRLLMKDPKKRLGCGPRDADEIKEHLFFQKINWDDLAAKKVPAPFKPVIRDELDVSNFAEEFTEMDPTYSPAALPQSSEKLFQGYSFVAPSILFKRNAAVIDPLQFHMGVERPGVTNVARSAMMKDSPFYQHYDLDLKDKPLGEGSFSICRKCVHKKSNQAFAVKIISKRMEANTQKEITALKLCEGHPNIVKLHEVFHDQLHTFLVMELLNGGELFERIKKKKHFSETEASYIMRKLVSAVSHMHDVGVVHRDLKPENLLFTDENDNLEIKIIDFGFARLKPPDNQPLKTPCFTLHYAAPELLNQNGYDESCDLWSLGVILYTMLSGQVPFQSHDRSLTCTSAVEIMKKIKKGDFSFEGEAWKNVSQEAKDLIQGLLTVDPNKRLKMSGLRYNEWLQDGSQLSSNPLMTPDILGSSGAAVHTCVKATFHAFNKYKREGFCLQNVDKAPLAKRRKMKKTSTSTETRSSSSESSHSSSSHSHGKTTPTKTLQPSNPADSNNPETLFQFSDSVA

[24] = biological target: Tyrosine-protein kinase SYK (Rattus norvegicus) (UniProt Q64725); assay: Residual activity of Syk at 10 uM relative to control
[25] = biological target: Mitogen-activated protein kinase 1 (Homo sapiens) (UniProt P28482); assay: Inhibition of MAPK2/ERK2 at 10 uM relative to control; values are per cent of control
[26] = biological target: 3-phosphoinositide-dependent protein kinase 1 (Homo sapiens) (UniProt O15530); assay: Inhibition of PDK1 at 10 uM relative to control; values are per cent of control
Chain of 3-phosphoinositide-dependent protein kinase 1 (Homo sapiens) (O15530 whole entry): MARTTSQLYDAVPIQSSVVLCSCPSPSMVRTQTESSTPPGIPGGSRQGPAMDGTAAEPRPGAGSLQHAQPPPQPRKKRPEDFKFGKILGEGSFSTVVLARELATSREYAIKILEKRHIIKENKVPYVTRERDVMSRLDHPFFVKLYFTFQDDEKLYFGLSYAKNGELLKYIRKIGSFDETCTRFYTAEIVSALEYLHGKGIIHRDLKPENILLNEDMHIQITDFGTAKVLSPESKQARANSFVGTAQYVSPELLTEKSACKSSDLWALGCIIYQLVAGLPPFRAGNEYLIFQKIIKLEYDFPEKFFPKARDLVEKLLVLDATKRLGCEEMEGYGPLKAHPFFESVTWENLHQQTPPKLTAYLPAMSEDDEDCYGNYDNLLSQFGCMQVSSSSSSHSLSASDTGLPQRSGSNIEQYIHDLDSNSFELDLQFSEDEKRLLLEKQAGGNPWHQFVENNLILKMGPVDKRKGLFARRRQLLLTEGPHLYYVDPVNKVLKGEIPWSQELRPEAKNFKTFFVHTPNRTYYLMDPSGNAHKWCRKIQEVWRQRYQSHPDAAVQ

[27] = biological target: Cyclin-dependent kinase 2/cyclin A (Homo sapiens, UniProt P24941); assay: Inhibition of CDK2/Cyclin A; type: protein-complex assay
Jurkat [28] = assay: Inhibition of cell viability in Jurkat T cells after 24 hrs by MTT method; type: functional, cell-based; conditions: Homo sapiens
Summary of the method: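 Human Jurkat T-leukemia cells, grown in RPMI-1640 with 10% FCS, were resuspended at 10⁶ cells/mL in medium with 1% FCS. They were exposed to increasing compound concentrations for 24 h at 37 °C. Controls received DMSO (0.5% v/v), set as 100% viability. Viability was read by MTT. Values are means ± SEM of three separate experiments; DC50 was taken as the concentration halving viability.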

[29] = biological target: Mitogen-activated protein kinase 11 (Homo sapiens) (UniProt Q15759); assay: Inhibition of SAPK2b/p38--beta-2 at 10 uM relative to control; values are per cent of control
[30] = biological target: T1, Ribosomal protein S6 kinase alpha-1; assay: Inhibition of MAPKAPK1a
[31] = biological target: Serine/threonine-protein kinase Chk1 (Homo sapiens) (UniProt O14757); assay: Inhibition of at CHK1 at 10 uM relative to control; values are per cent of control
[32] = biological target: Ribosomal protein S6 kinase beta-1 (Homo sapiens) (UniProt P23443); assay: Residual activity of S6K1 at 10 uM relative to control
[33] = biological target: Rho-associated protein kinase 2 (Homo sapiens) (UniProt O75116); assay: Inhibition of ROCK2 at 10 uM relative to control; values are per cent of control
Homo sapiens [34] = species: Homo sapiens; assay: Inhibition of PP2A at 10 uM relative to control; values are per cent of control
[35] = biological target: MAP kinase-activated protein kinase 5 (Homo sapiens) (UniProt Q8IW41); assay: Residual activity of PRAK at 10 uM relative to control
[36] = biological target: T3, Dual specificity tyrosine-phosphorylation-regulated kinase 1A; assay: Inhibition of DYRK1A at 10 uM relative to control; values are per cent of control
Jurkat [37] = assay: Induction of mitochondrial depolarization in Jurkat T cells up to 10 uM; type: functional, cell-based; conditions: Homo sapiens
[38] = biological target: RAC-alpha serine/threonine-protein kinase (Homo sapiens) (UniProt P31749); assay: Inhibition of PKBalpha at 10 uM relative to control; values are per cent of control
[39] = biological target: Tyrosine-protein kinase CSK (Homo sapiens) (UniProt P41240); assay: Inhibition of CSK at 10 uM relative to control
Summary of the method: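 Kinase selectivity panel: activity of each kinase measured with inhibitor at 10 μM. Residual activity is expressed as a percentage of a control run without inhibitor. Assays were linear with respect to time and enzyme concentration. Lyn, c-Fgr and Syk were purified from rat spleen. Golgi CK came from rat lactating mammary gland.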

Compound | residual activity [2] | residual activity [3] | residual activity [4] | residual activity [5] | residual activity [6] | residual activity [7] | residual activity (Homo sapiens [9]) | residual activity [10] | residual activity [12] | residual activity [14] | residual activity [16] | residual activity [17] | residual activity [18] | residual activity [19] | residual activity [21] | residual activity [23] | residual activity [24] | residual activity [25] | residual activity [26] | DC50 (Jurkat [28]) | also measured
CN(C)c1nc2c(Br)c(Br)c(Br)c(Br)c2[nH]1 | 52% | 95% | 103% | 80% | 87% | 29% | 41% | 97% | 73% | 91% | 101% | 85% | 109% | 53% | 88% | 73% | 103% | 77% | 112% | 2.7 µM | Activity (Jurkat [1]): Active; residual activity [8]: 97%; residual activity [11]: 104%; pIC50 [13]: 5.45; Activity (Jurkat [15]): Active; pIC50 [20]: 4.98; pIC50 [22]: 6.92; pIC50 [27]: 5.62; residual activity [29]: 65%; pIC50 [30]: 4.99; residual activity [31]: 81%; residual activity [32]: 65%; residual activity [33]: 69%; residual activity (Homo sapiens [34]): 67%; residual activity [35]: 77%; residual activity [36]: 2%; Activity (Jurkat [37]): inactive; residual activity [38]: 96%
Brc1c(Br)c(Br)c2[nH]nnc2c1Br [TETRABROMOBENZOTRIAZOLE] | 90% | 102% | 64% | 90% | 91% | 97% | 49% | 93% | 96% | 99% | 108% | 107% | 99% | 94% | 89% | 111% | 102% | 111% | 97% | 17 µM | inhibition [39]: 101%; residual activity [29]: 103%; residual activity [31]: 101%; residual activity [32]: 89%; residual activity [33]: 91%; residual activity (Homo sapiens [34]): 117%; residual activity [35]: 87%; residual activity [36]: 22%; residual activity [38]: 91%
